From PubChem BioAssay
Kir21 block = blocks the mouse Kir2.1 inward-rectifier potassium channel; P35561; HEK293-Kir2.1, FluxOR thallium flux fluorescence; stronger effect = lower value; B-score at 10 µM; 310,000 tested, 0.85% active; AID 1672;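 active means fluorescence ratio B-score at or below minus 3 SD of library scores, with starting-brightness B-score within 2 SD, cut at about -4.2 in these data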;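 further: channel flux triggered by added potassium and thallium sulfate stimulus; B-score of peak minus minimum fluorescence over baseline after thallium stimulus; more negative B-score means stronger Kir2.1 block with less thallium influx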
hERG rescue = shields human hERG channel from block by proarrhythmic agents. activation (rescue from dofetilide block), less the hit threshold, % at 10 µM. 310,000 tested, 0.51% active. CHO-hERG, FluxOR thallium flux, dofetilide IC70 present. AID 1511;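 active means activation above the mean of controls blocked by dofetilide plus 5 SD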;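 further: thallium influx through hERG after potassium depolarization seen as dye fluorescence rise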
KCNK3 block = human KCNK3 channel inhibition, primary screen | 340,000 tested, 0.84% active | B-score at 10 µM | O14649 | CHO-KCNK3 thallium flux, FluxOR fluorescence; stronger effect = lower value | AID 602410;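 active means B-score under library mean minus 4 SD, starting fluorescence ratio at most library mean plus 5 SD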;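 further: more negative B-score means stronger inhibition of thallium flux through KCNK3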
KCNQ1 act = human KCNQ1 channel potentiation or activation | AID 2648 | P51787 | 310,000 tested, 0.35% active | CHO-K1 KCNQ1, thallium flux FluxOR fluorescence; stronger effect = higher value | B-score at 10 µM;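 active means fluorescence ratio B-score, a plate-corrected score, at least three library SD, with initial intensity B-score within 5 SD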
Target sequence (P51787 whole entry, looked up): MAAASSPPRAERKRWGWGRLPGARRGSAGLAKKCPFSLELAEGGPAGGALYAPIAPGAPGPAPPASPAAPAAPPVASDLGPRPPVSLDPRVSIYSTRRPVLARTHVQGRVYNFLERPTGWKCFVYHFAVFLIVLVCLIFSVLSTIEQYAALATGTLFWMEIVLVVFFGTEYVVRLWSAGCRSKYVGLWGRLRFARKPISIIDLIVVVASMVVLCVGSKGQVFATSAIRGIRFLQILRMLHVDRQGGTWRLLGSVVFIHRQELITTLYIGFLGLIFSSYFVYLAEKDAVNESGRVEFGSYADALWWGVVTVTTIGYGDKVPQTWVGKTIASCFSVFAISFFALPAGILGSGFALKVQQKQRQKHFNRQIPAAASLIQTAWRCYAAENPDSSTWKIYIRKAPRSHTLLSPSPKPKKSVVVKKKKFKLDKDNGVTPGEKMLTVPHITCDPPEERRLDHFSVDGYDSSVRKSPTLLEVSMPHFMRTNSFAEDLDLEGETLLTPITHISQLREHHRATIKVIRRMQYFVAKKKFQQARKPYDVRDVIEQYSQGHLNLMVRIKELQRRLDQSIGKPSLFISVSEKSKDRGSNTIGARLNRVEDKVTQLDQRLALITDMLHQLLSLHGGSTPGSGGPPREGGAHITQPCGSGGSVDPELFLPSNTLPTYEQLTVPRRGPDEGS
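Assay system: CHO-K1 cells stably expressing KCNQ1; Medium: assay buffer with matched DMSO; Also added: K+/Tl+ depolarizing stimulus; Dosing: single dose; Timing: dye 90 min, compound 20 min, room temperature; Measured by: kinetic FluxOR thallium fluorescence, 10-s 1-Hz baseline, 110-s post-stimulus read; Read-out: peak-minus-minimum fluorescence over initial fluorescence, negative-control normalized, B-scored.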
KCNQ1 block = inhibitors of human KCNQ1 potassium channel; CHO-K1 KCNQ1, FluxOR thallium flux fluorescence; stronger effect = higher value; 310,000 tested, 1.3% active; B-score at 10 µM; P51787;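 active means compounds whose thallium flux B-score, printed positive for inhibition, exceeds three library SD while starting fluorescence stays within three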;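 further: channel opened by potassium depolarization with thallium stimulus after 20 min compound exposure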
KCNK9 block = blocks the human KCNK9 two-pore domain potassium channel; AID 488922; Q9NPC2; 310,000 tested, 1.2% active; HEK293 KCNK9, FluxOR thallium flux fluorescence; stronger effect = lower value; B-score at 10 µM;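 active means ratio B-score over 3 SD below the library mean, with starting fluorescence within 5 SD of its mean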;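 further: negative B-score means less thallium flux so channel inhibition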
KCNK9 inh conf = human KCNK9 inhibitor confirmation; shares compounds with KCNK9 block; HEK293 KCNK9 cells, FluxOR thallium flux fluorescence; inhibition, % at 10 µM; 4,900 tested, 43% active;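 active means thallium signal inhibited by more than 5 SD of the compound-free buffer control wells, on both duplicate plates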;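 further: 0% = assay buffer control wells without compound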
Kir2-1 spec = mouse Kir2.1 off-target activity of KCNK9 modulators | Kir2.1 cells, FluxOR thallium flux fluorescence | shares compounds with KCNK9 block | 4,900 tested, 4% active | inhibition, % at 10 µM | AID 492993;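 active means thallium signal drop more than 5 SD beyond the mean of the no-compound control wells, seen in both duplicate plates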;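 further: signal is fluorescence rise after thallium addition divided by baseline fluorescence; plate controls were assay buffer only for no effect and full block by chlorpromazine control for full effect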
KCNK9 uninduced = non-induced cell nonspecific activity of KCNK9 modulators; shares compounds with KCNK9 block; non-induced KCNK9-HEK293, FluxOR thallium flux; inhibition, % at 10 µM; 4,900 tested, 40% active; AID 492997;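 active means thallium signal drop beyond 5 SD of the untreated control mean, on both duplicate plates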;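 further: plate controls were buffer only IC0 wells for no effect and SID17386958 at its maximal inhibitory level for full effect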
An asterisk follows results filed as active; i = inactive; nt = no result given. Sampled rows, rich in hits. Any-hit rate of the full collection: about 3.7%.

SMILES	Kir21 block	hERG rescue	KCNK3 block	KCNQ1 act	KCNQ1 block	KCNK9 block	KCNK9 inh conf	Kir2-1 spec	KCNK9 uninduced
COc1cccc(NC(=O)C(C)SCc2ccccc2)c1 (stereo not drawn)	0.21	-8.6	i	i	i	i	nt	nt	nt
CC(=O)NCCC(Cc1ccccc1)c1ccco1 (stereo not drawn)	-0.19	-0.9	i	i	i	i	nt	nt	nt
O=C(O)c1ccc(S(=O)(=O)N2CCCc3ccccc32)cc1	0.05	-2.6	i	i	i	i	nt	nt	nt
O=C(C1=C[C@@H](c2ccccc2)C[C@@H](OCc2ccc(CO)cc2)O1)N1CCCCCCC1	-0.14	-10.0	i	i	i	i	nt	nt	nt
COc1ccc(C(C(=O)NC2CCCC2)N(C(=O)c2csnn2)C2CCCC2)cc1 (stereo not drawn)	-1.79	-2.7	i	i	i	i	nt	nt	nt
CCOC(=O)CC[C@H](NC(=O)Cn1cnc2c(NCc3ccccc3)ncnc21)C(=O)OCC	nt	nt	i	nt	nt	nt	nt	nt	nt
CCn1c(SCC(=O)N/N=C/C(C)=C\c2ccco2)nnc1-c1ccccc1	-0.77	-7.6	i	i	i	i	i	i	i
Cc1cc(C)c(S(=O)(=O)c2ccccc2C)c(OCC(C)(C)C)n1	-1.63	-7.9	i	i	i	-10.5*	43.5%*	i	53.0%*
O=C(c1ccc2ccccc2c1)C1CCCN(C(=O)c2noc3c2CCCC3)C1 (stereo not drawn)	0.58	-18.8	i	i	i	i	i	i	i
N#CC1(C(N)=O)OC12CCS(=O)(=O)c1ccccc12 (stereo not drawn)	nt	nt	i	nt	nt	nt	nt	nt	nt
COc1ccc(NC(=O)C2CCCCC2)cc1S(=O)(=O)N1CCOCC1	nt	nt	i	nt	nt	nt	nt	nt	nt
O=C(Nc1ccc(Br)cc1)c1cccc(S(=O)(=O)Nc2ccccn2)c1	1.13	-7.5	i	i	i	i	nt	nt	nt
CCN(C(=O)C1CCN(c2nc(-c3ccc(OC)cc3)no2)CC1)c1ccccc1	0.09	-18.8	i	i	i	i	nt	nt	nt
Cc1ccc(NC(=O)CCCC2CCCCC2)c(O)c1	0.17	-6.9	i	i	i	i	nt	nt	nt
O=c1[nH]c(N/N=C\c2ccc3c(c2)OCO3)nc2ccccc12	0.32	-5.5	i	i	i	i	nt	nt	nt
C[n+]1c(/C=C/c2ccc(O)cc2)ccc2ccccc21	-0.11	-11.1	i	i	i	i	nt	nt	nt
Cc1cc(C(=O)N2CCN(C(c3ccccc3)c3ccccc3)CC2)on1	0.17	-10.6	i	i	i	i	nt	nt	nt
CCOC(=O)[C@@H]1[C@H]2COc3ccc(Br)cc3[C@@H]2N2C(=O)N(c3cccc(F)c3)C(=O)[C@@]12C	-0.16	-3.6	i	i	i	-10.3*	63.5%*	i	26.0%*
O=C(Nc1cccc(Cl)c1)C1C2CCC3C(CCC21)C3(Cl)Cl (stereo not drawn)	-0.86	-15.4	i	i	i	i	i	i	i
Clc1ccc(COn2c(-c3ccc(Cl)cc3)nc3ccccc32)cc1	1.54	-11.6	-10.5*	i	i	-16.2*	79.5%*	i	35.5%*
O=C(CCC(=O)c1ccc(Oc2ccccc2)cc1)Nc1cccc(Cl)c1Cl	0.06	-16.0	i	i	i	i	i	i	26.5%*
CCOC(=O)c1ccc(Nc2ncnc3ccc(C)cc23)cc1	-0.98	-9.4	i	i	i	i	nt	nt	nt
Cc1ccc(CON=C2CCN(c3ncc(C(F)(F)F)cc3Cl)CC2)cc1	-2.68	-9.2	i	i	i	i	i	i	i
N#Cc1c(N)[nH]c2ccc(Sc3ccccc3)cc12	nt	nt	i	nt	nt	nt	nt	nt	nt
CCOc1cc(/C=C2\SC(=Nc3ccccc3)N(c3ccccc3)C2=O)ccc1OCC(=O)O	1.88	-17.3	i	i	i	i	nt	nt	nt
SMILES	Kir21 block	hERG rescue	KCNK3 block	KCNQ1 act	KCNQ1 block	KCNK9 block	KCNK9 inh conf	Kir2-1 spec	KCNK9 uninduced
CCOC(=O)Cc1c(C)nc2c(-c3ccccc3OC)c(C)nn2c1C	2.61	-7.0	i	i	i	i	i	i	i
CSc1ccc(C(=O)C2CCCN(Cc3ccc(N4CCNC4=O)cc3)C2)cc1 (stereo not drawn)	-1.76	-6.5	i	i	i	i	nt	nt	nt
O=C(COC(=O)c1oc2ccccc2c1CSc1ccc(Cl)cc1)NC1CCCC1	0.64	-6.2	i	i	10*	-8.1*	32.0%*	36.5%*	50.5%*
Cn1nc(C(C)(C)C)cc1NC(=O)Nc1ccc(F)cc1F	0.59	-8.2	i	i	i	i	nt	nt	nt
COc1ccc(Br)cc1CNC(=O)C1CCN(S(=O)(=O)N2CCCCC2)CC1	-0.7	-5.5	i	i	i	i	nt	nt	nt
COc1ccc(CNC(=O)C[C@H]2C[C@H](C(=O)N3CCOCC3)[C@@]3(CCC4CCCC4)c4[nH]c5cc(CCC(=O)N(C)C)ccc5c4CCN3C2=O)cc1OC	nt	nt	i	nt	nt	nt	nt	nt	nt
O=C(Nc1ccc2nc(-c3cccs3)[nH]c2c1)c1cccs1	1.95	-7.4	i	i	i	-10.3*	56.5%*	i	i
O=C(Nc1cccc(C(=O)N2CCCC2)c1)C1CC1	nt	nt	i	nt	nt	nt	nt	nt	nt
CC1CCc2nc(NC(=O)c3cc(C(C)(C)C)nn3C)sc2C1 (stereo not drawn)	1.15	-18.3	i	i	i	i	nt	nt	nt
CCN(CC)CCCNC(=O)c1cc2c(Cl)nc3ccccc3c2s1	-0.89	-11.6	i	i	i	i	nt	nt	nt
COc1ccc(OC)c(S(=O)(=O)N2CCC(C(=O)Nc3ccccc3)CC2)c1	-0.57	-9.9	i	i	i	i	nt	nt	nt
Cc1ccc(NC(=O)COC(=O)C2CC3CCCC(C2)C3=O)c([N+](=O)[O-])c1 (stereo not drawn)	nt	nt	i	nt	nt	nt	nt	nt	nt
COC(=O)/C(C#N)=C\c1c(OC)[nH]c2ccccc12	0.59	-7.2	i	i	i	i	nt	nt	nt
COC(=O)c1ccc(CNC(=O)C(C)N=C2NS(=O)(=O)c3ccccc32)cc1 (stereo not drawn)	nt	nt	i	nt	nt	nt	nt	nt	nt
NS(=O)(=O)c1ccc(CCNC(=O)c2cc3ccccc3s2)cc1	-0.32	-11.8	i	i	i	i	nt	nt	nt
